In brackets after ≈: the same amount, converted by molar mass.
How the values were obtained:
Format in all cases: functional
[1] = system: Mycobacterium tuberculosis; experiment: Antimycobacterial activity against patient derived INH/RIF resistance Mycobacterium tuberculosis isolate 1 incubated for 7 days by MTT-based broth microdilution assay; conditions: isolate 1, 168 h
Method in brief: (§1)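 Drug-resistant clinical isolates from Lisbon patients (2008–2009) grown in MB7H9 + 10% OADC at 37 °C to OD600 0.8, diluted to ~10^5 cells/mL; equal volume added to 2-fold serial compound dilutions. Plates sealed, 7 days at 37 °C, then MTT to final 2.5% overnight; MIC = lowest concentration with no colour change; triplicate.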

[2] = system: Mycobacterium tuberculosis; experiment: Antimycobacterial activity against patient derived INH/RIF resistance Mycobacterium tuberculosis isolate 2 incubated for 7 days by MTT-based broth microdilution assay; conditions: isolate 2, 168 h; method in brief: as §1
[3] = system: Mycobacterium tuberculosis; experiment: Antimycobacterial activity against patient derived extreme drug resistance Mycobacterium tuberculosis isolate 3 incubated for 7 days by MTT-based broth microdilution assay; conditions: isolate 3, 168 h; method in brief: as §1

Compound | MIC90 [1] [µg/mL] | MIC90 [2] [µg/mL] | MIC90 [3] [µg/mL]
Cc1ccc(Nc2nc(-c3cc(C(=O)Nc4ccccc4)no3)cs2)cc1 | 2 (≈ 5.31 µM) | 1 (≈ 2.66 µM) | 2 (≈ 5.31 µM)
Cc1ccc(Nc2nc(-c3cc(C(=O)Nc4ccccn4)no3)cs2)cc1 | 2 (≈ 5.3 µM) | 1 (≈ 2.65 µM) | 2 (≈ 5.3 µM)

— ChEMBL document CHEMBL4038332, “Substituted N-Phenyl-5-(2-(phenylamino)thiazol-4-yl)isoxazole-3-carboxamides Are Valuable Antitubercular Candidates that Evade Innate Efflux Machinery” (J Med Chem, 2017)
